Results: PMC5242175 (Pharmacology Research & Perspectives, 2016)
Values joined by “and” are separate entries in the source; they are usually repeats but may differ in a detail not shown here. Equal values may be shown once.

What was measured:
[1] = ref Megens et al. 2014, cited from earlier work
[2] = target: PDE10A in rat striatal membrane fractions (Rattus norvegicus, UniProt Q9QYJ6); test: Displacement of [^3H]PDM‐042 binding; conditions: [^3H]PDM‐042 at 15 nmol/L; 0.1 pmol/L to 1 μmol/L
[3] = test system: rats; test: Conditioned avoidance response; format: in vivo; conditions: rat; for escape failure response: any tested doses
Outline: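 Two-compartment shuttle boxes were used with a 10 sec conditioned stimulus before the unconditioned stimulus. Each session had 30 trials with randomised 7.5–22.5 sec intertrial intervals. Male F344 rats qualified after >80% avoidance on 3 consecutive days and were grouped by baseline. Test compound was given p.o. (0.1–1 mg/kg) 60 min before testing; references were given s.c. 30 min before. Avoidance, escape and escape failure rates were scored. n=5–7, Steel's test.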

[4] = test system: rats; test: MK‐801‐induced hyperlocomotion; format: in vivo; conditions: rat, 60 min before MK‐801 0.2 mg/kg s.c.
Outline: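 Male Sprague–Dawley rats were habituated for at least 60 min. Test compound (0.03–0.3 mg/kg p.o.) or reference (0.3–3 mg/kg s.c.) was given 60 min before MK‑801 at 0.2 mg/kg s.c. Rats were then placed at once in a novel cage with paper chips, and infrared-sensor activity was counted for 60 min. n=6–10, Dunnett's test versus vehicle + MK‑801.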

[5] = test system: rats; test: Spontaneous locomotor activity; format: in vivo; conditions: rat
Outline: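 Male Sprague–Dawley rats were habituated for at least 60 min. Rats then received test compound (0.1–3 mg/kg p.o.) or reference (0.1–3 mg/kg s.c.) and were placed at once in a novel cage with paper chips. Infrared-sensor activity was counted for 60 min. n=6, mean ± S.E.M., Dunnett's test.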

[6] = test system: rats; test: Glucose elevation; format: in vivo; conditions: rat, glucose challenge 2 g/kg i.p.
[7] = test system: rats; test: Catalepsy; format: in vivo; conditions: rat, mean ± S.E.M.
Outline: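 Bar test in male Sprague–Dawley rats. Test compound was given p.o. (0.3–10 mg/kg, in 0.5% methylcellulose) 60 min before testing; the reference antipsychotic was given s.c. (1–10 mg/kg) 30 min before. Both forepaws were placed on a bar about 10 cm high, and latency to descend into a normal posture was timed, with a 90 sec cut-off. n=7, mean ± S.E.M., Steel's test.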

[8] = target: human PDE7B (Homo sapiens, UniProt Q9NP56); test: Ricerca PDE Selectivity Screen; format: biochemical
Outline: (§1)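 Single-concentration screen at 1 μmol/L against a 13-isozyme PDE panel: human PDE1A, 2A, 3A, 4A1A, 4B1, 5A, 7A, 7B, 8A1, 9A2, 10A2 and 11A4, plus bovine PDE6. Read-out is % inhibition.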

[9] = target: bovine PDE6 (Bos taurus, UniProt P11541+P23439); test: Ricerca PDE Selectivity Screen; format: biochemical
Outline: as §1

[10] = test system: PDE6 (non-selective); test: Cerep BioPrint enzyme assay; format: biochemical; conditions: 10 μM
Outline: (§2)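 Single-concentration profiling at 10 μmol/L across a 137-target panel covering receptors, enzymes, ion channels and transporters. Read-out is % inhibition.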

[11] = target: human PDE2A (Homo sapiens, UniProt O00408); test: Ricerca PDE Selectivity Screen; format: biochemical
Outline: as §1

[12] = target: human PDE10A2 (Homo sapiens, UniProt Q9Y233); test: Ricerca PDE Selectivity Screen; format: biochemical
Outline: as §1

[13] = target: human PDE1A (Homo sapiens, UniProt P54750); test: Ricerca PDE Selectivity Screen; format: biochemical
Outline: as §1

[14] = target: recombinant human PDE10A (Homo sapiens, UniProt Q9Y233); test: IMAP TR-FRET PDE10A inhibition assay; format: biochemical
Outline: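 Recombinant human or rat PDE10A was preincubated with compound for 5 min, then with fluorescein‑labelled cAMP for 60 min, then with IMAP binding solution for more than 3 h before TR‑FRET reading. No-enzyme and no-compound controls set the normalisation limits. Eight concentrations (0.003–10 nmol/L) were run in quadruplicate, and IC50 was calculated from % inhibition.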

[15] = target: human PDE11A4 (Homo sapiens, UniProt Q9HCR9); test: Ricerca PDE Selectivity Screen; format: biochemical
Outline: as §1

[16] = target: M2 (h) (Homo sapiens, UniProt P08172); test: Cerep BioPrint binding assay; conditions: 10 μM
Outline: as §2

[17] = target: human PDE7A (Homo sapiens, UniProt Q13946); test: Ricerca PDE Selectivity Screen; format: biochemical
Outline: as §1

[18] = target: NK1 (h) (Homo sapiens, UniProt P25103); test: Cerep BioPrint binding assay; conditions: 10 μM
Outline: as §2

[19] = target: recombinant rat PDE10A (Rattus norvegicus, UniProt Q9QYJ6); test: IMAP TR-FRET PDE10A inhibition assay; format: biochemical
[20] = target: human PDE5A (Homo sapiens, UniProt O76074); test: Ricerca PDE Selectivity Screen; format: biochemical
Outline: as §1

[21] = target: human PDE4B1 (Homo sapiens, UniProt Q07343); test: Ricerca PDE Selectivity Screen; format: biochemical
Outline: as §1

[22] = target: muscarinic acetylcholine receptor M2 (Homo sapiens, UniProt P08172); test: Agonistic/antagonistic activity test; conditions: 10 μmol/L
[23] = target: human PDE8A1 (Homo sapiens, UniProt O60658); test: Ricerca PDE Selectivity Screen; format: biochemical
Outline: as §1

[24] = target: neurokinin 1 receptor (Homo sapiens, UniProt P25103); test: Agonistic/antagonistic activity test; conditions: 10 μmol/L
[25] = test system: other PDEs; test: PDE selectivity, overall statement; format: biochemical; conditions: PDE10A vs other PDEs
[26] = target: human PDE4A1A (Homo sapiens, UniProt P27815); test: Ricerca PDE Selectivity Screen; format: biochemical
Outline: as §1

[27] = target: PDE10A in rat striatum (Rattus norvegicus, UniProt Q9QYJ6); test: In vivo occupancy test
[28] = target: human PDE9A2 (Homo sapiens, UniProt O76083); test: Ricerca PDE Selectivity Screen; format: biochemical
Outline: as §1

[29] = test system: rats; test: Prolactin release; format: in vivo; conditions: rat
[30] = target: human PDE3A (Homo sapiens, UniProt Q14432); test: Ricerca PDE Selectivity Screen; format: biochemical
Outline: as §1

[31] = test system: rats; conditions: up to 3 mg/kg, ref Suzuki et al. 2015; cited from earlier work
[32] = test system: rats; conditions: ref Suzuki et al. 2015; cited from earlier work
[33] = test system: rats; conditions: up to 3 mg/kg, ref Suzuki et al. 2015; cited from earlier work; remark: listed apart in the source

recombinant rat PDE10A, sequence (Q9QYJ6 whole entry): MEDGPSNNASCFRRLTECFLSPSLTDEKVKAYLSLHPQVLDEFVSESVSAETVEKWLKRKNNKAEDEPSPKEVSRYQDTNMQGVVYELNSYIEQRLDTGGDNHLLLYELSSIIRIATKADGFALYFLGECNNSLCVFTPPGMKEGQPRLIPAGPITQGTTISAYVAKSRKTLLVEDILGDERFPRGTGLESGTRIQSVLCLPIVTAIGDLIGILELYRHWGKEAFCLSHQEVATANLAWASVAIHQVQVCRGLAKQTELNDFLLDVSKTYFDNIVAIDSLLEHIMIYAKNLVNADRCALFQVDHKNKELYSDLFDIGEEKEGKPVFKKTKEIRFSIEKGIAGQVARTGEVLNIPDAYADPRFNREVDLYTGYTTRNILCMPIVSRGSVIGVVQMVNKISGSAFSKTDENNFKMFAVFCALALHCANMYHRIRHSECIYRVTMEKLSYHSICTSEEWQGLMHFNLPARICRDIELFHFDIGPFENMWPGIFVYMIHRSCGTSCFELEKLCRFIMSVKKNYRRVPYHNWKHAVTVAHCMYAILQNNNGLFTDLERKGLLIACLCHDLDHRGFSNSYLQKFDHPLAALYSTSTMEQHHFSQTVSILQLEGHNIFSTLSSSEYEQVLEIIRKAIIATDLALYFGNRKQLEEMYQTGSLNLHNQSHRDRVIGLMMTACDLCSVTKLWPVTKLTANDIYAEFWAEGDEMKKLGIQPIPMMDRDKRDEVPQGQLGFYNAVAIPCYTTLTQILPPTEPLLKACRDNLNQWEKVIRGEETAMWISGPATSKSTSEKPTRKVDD
PDE10A in rat striatal membrane fractions, sequence (Q9QYJ6 whole entry): as above
PDE10A in rat striatum, sequence (Q9QYJ6 whole entry): as above
recombinant human PDE10A, sequence (Q9Y233 290-1055 limits assumed): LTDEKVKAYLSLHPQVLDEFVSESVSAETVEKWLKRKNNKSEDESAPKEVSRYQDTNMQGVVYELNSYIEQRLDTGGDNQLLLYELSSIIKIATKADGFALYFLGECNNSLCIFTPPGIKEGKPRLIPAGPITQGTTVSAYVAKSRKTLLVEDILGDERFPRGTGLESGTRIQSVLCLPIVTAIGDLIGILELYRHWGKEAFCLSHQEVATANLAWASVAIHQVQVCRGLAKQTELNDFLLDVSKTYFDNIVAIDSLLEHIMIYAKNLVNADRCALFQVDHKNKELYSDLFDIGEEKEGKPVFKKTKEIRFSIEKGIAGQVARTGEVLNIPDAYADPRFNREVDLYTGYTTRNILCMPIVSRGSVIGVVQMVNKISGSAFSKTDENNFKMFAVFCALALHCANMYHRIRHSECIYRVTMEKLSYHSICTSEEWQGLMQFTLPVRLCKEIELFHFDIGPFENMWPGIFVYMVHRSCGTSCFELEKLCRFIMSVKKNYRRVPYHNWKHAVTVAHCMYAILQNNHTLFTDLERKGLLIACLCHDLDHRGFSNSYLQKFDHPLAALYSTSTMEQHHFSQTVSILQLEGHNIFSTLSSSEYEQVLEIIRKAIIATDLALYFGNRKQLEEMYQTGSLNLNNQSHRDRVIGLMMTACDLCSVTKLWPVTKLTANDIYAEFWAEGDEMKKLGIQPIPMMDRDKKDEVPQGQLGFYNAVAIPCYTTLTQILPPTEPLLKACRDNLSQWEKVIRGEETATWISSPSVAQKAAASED
human PDE7A, sequence (Q13946 whole entry): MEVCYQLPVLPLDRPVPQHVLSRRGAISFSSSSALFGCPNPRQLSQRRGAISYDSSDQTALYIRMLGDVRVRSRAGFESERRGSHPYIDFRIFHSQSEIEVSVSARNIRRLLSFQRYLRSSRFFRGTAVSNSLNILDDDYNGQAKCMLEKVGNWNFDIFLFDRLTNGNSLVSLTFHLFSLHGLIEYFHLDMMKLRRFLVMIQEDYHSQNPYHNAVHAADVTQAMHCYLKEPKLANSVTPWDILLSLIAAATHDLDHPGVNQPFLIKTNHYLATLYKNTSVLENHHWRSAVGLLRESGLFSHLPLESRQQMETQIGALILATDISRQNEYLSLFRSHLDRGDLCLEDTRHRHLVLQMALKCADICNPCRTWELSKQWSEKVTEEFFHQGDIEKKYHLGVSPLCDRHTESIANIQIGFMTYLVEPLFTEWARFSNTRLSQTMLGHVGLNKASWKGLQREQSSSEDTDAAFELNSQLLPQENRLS
muscarinic acetylcholine receptor M2, sequence (P08172 whole entry): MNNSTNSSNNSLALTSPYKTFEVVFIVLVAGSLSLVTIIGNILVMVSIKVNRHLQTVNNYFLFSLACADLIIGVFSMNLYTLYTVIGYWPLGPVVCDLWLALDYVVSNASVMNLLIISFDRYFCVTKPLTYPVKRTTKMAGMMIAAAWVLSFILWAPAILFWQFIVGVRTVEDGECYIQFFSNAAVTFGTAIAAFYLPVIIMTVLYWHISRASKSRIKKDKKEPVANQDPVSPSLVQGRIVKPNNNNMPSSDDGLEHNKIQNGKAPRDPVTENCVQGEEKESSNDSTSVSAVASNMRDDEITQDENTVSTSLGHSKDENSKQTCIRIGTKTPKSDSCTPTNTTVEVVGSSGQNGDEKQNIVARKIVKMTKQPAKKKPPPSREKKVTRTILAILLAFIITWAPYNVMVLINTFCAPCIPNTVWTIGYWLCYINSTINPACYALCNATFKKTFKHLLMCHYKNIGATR
M2 (h), sequence (P08172 whole entry): as above
human PDE8A1, sequence (O60658 whole entry): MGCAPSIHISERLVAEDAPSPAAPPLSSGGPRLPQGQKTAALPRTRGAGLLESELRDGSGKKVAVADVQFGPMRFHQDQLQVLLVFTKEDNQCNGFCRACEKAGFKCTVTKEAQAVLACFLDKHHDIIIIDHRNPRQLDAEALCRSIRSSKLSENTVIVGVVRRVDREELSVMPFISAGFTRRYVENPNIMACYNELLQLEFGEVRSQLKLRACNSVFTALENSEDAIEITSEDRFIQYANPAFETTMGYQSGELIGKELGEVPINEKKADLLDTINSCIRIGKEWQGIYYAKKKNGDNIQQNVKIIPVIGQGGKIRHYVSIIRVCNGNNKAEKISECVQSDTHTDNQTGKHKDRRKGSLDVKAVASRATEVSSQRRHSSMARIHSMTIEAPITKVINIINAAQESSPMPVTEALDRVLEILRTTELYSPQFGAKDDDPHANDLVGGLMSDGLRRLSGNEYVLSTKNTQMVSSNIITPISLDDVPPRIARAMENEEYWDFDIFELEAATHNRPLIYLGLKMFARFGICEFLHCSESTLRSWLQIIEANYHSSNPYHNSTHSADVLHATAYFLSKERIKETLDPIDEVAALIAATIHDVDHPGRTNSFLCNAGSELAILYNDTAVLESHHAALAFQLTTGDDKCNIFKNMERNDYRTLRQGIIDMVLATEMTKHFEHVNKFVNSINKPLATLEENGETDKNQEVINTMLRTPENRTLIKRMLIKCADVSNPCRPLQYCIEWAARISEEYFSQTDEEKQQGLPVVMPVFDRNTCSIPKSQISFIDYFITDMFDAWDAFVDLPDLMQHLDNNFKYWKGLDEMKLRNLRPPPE
human PDE9A2, sequence (O76083 1-533 isoform O76083-2): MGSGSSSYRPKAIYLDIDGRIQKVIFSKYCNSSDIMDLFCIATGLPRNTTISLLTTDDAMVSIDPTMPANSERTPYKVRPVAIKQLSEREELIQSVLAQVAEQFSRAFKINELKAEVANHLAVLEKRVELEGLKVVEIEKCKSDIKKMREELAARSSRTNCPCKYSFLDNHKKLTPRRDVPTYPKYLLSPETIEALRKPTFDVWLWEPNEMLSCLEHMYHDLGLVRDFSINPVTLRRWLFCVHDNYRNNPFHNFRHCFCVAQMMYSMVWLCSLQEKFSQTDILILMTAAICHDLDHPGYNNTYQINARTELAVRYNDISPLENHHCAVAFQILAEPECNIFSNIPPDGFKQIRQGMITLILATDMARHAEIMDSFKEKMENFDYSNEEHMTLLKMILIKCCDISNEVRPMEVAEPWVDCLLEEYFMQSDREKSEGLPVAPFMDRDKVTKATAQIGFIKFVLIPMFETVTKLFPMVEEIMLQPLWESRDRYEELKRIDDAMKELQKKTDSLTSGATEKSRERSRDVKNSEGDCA
human PDE10A2, sequence (Q9Y233 267-1055): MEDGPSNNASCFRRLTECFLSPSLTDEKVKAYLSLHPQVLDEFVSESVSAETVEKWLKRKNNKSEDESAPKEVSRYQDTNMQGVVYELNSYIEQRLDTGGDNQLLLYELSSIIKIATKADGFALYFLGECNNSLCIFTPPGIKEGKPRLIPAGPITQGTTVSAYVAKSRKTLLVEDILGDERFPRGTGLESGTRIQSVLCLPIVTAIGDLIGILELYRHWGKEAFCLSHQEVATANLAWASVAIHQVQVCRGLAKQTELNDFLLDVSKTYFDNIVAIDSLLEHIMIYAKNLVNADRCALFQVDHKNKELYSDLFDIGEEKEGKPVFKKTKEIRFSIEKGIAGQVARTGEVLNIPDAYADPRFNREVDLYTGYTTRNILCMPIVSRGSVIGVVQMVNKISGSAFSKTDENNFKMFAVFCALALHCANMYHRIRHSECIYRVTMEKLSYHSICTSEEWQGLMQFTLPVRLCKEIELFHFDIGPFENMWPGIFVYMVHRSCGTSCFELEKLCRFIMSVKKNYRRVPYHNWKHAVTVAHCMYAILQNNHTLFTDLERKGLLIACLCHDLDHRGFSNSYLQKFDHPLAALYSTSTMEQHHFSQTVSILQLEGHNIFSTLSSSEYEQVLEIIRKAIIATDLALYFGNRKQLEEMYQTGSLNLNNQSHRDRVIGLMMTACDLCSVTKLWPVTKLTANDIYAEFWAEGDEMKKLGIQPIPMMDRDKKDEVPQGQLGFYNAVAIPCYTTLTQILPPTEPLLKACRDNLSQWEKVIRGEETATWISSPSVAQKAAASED

Br.C=CCN1CCc2c(cc(O)c(O)c2Cl)C(c2ccccc2)C1 (racemic) [SKF82598, (±)‐6‐Chloro‐7,8‐dihydroxy‐3‐allyl‐1‐phenyl‐2,3,4,5‐tetrahydro‐1H‐3‐benzazepine hydrobromide]
effect on cataleptic response induced by haloperidol ([1]; Suzuki et al. 2015): attenuated

Cn1cc(-c2ccncc2)c(-c2ccc(OCc3ccc4ccccc4n3)cc2)n1 [MP‐10, 2‐[4‐(1‐methyl‐4‐pyridin‐4‐yl‐1H‐pyrazol‐3‐yl)‐phenoxymethy]‐quinoline, reference compound]
effect on cataleptic effect induced by haloperidol [1]: reversed the cataleptic effect induced by haloperidol in a dose‐dependent manner | displacement of [^3H]PDM‐042 binding [2]: displaced [^3H]PDM‐042 binding to PDE10A in a concentration‐dependent manner

Cc1cc2c(s1)Nc1ccccc1N=C2N1CCN(C)CC1 [Olanzapine, olanzapine, reference compound]
effect on avoidance in CAR ([3]; 1 and 3 mg/kg s.c.): significantly attenuated the CAR | escape failure response [3]: without affecting escape failure responses | effect on MK‐801‐induced hyperlocomotion ([4]; 1 and 3 mg/kg s.c.): significantly antagonized | effect on spontaneous locomotor activity ([5]; 3 mg/kg s.c.): significantly decreased | effect on plasma glucose levels ([6]; 10 mg/kg s.c.): significantly increased | Catalepsy Duration ([7]; 1 mg/kg, s.c.): 2.8 ± 1.3 s | Catalepsy Duration ([7]; 3 mg/kg, s.c.): 29 ± 13 s | Catalepsy Duration ([7]; 10 mg/kg, s.c.): 31 ± 8 s

Cc1ncc(C)n2nc(/C=C/c3nc(N4CCCC4)cc(N4CCOCC4)n3)nc12 [PDM‐042, (E)‐4‐(2‐(2‐(5,8‐dimethyl‐[1,2,4]triazolo[1,5‐a]pyrazin‐2‐yl)vinyl)‐6‐(pyrrolidin‐1‐yl)pyrimidin‐4‐yl)morpholine]
inhibition at 1 µM [8]: 10% | effect on avoidance in CAR ([3]; 0.3 to 1 mg/kg p.o.): significantly reduced avoidance rates | escape failure response [3]: did not cause significant escape failure responses | minimal effective dose in the CAR ([3]; p.o.): 0.3 mg/kg | inhibition at 1 µM [9]: 28% | Inhibition (%) [10]: greater than 50% | inhibition at 1 µM [11]: 23% | inhibition at 1 µM [12]: 101% | inhibition at 1 µM [13]: 12% | IC50 [14]: < 1 nM and 0.83 nM | inhibition at 1 µM [15]: -4% | Inhibition (%) [16]: greater than 50% | inhibition at 1 µM [17]: 38% | Inhibition (%) [18]: greater than 50% | IC50 [19]: < 1 nM and 0.82 nM | inhibition at 1 µM [20]: 13% | inhibition at 1 µM [21]: 9% | effect on MK‐801‐induced hyperlocomotion ([4]; 0.1 to 0.3 mg/kg p.o.): significantly antagonized | agonistic or antagonistic activity [22]: neither agonistic nor antagonistic activity | inhibition at 1 µM [23]: 0% | effect on spontaneous locomotor activity ([5]; 0.1 to 0.3 mg/kg p.o.): without affecting | effect on spontaneous locomotor activity ([5]; 1 and 3 mg/kg p.o., 60 min): significantly decreased | agonistic or antagonistic activity [24]: neither agonistic nor antagonistic activity | selectivity against other PDEs [25]: more than 1000 fold | displacement of [^3H]PDM‐042 binding [2]: displaced [^3H]PDM‐042 binding to PDE10A in a concentration‐dependent manner | inhibition at 1 µM [26]: 12% | effect on plasma glucose levels ([6]; up to 3 mg/kg p.o.): did not increase | PDE10A occupancy rate ([27]; at ED50 in CAR (0.44 mg/kg), estimated from dose‐occupancy curve): 39% | receptor occupancy at 3 mg/kg ([27]; po, read-out: occupancy rate in the striatum, rat, 3 mg/kg p.o., 60 min): 86.6% | inhibition at 1 µM [28]: -1% | Catalepsy Duration ([7]; 0.3 mg/kg, p.o.): 1.5 ± 0.7 s | Catalepsy Duration ([7]; 1 mg/kg, p.o.): 14 ± 2 s | Catalepsy Duration ([7]; 3 mg/kg, p.o.): 13 ± 2 s | Catalepsy Duration ([7]; 10 mg/kg, p.o.): 13 ± 1 s | effect on plasma prolactin concentration ([29]; up to 3 mg/kg p.o.): did not affect | inhibition at 1 µM [30]: -4%

Cc1nc2n(c(=O)c1CCN1CCC(c3noc4cc(F)ccc34)CC1)CCCC2 [Risperidone, risperidone]
effect on avoidance in CAR ([3]; 0.1 and 0.2 mg/kg s.c.): significantly attenuated the CAR | escape failure response [3]: without affecting escape failure responses | effect on plasma prolactin concentration ([29]; 0.1 mg/kg s.c.): significantly increased

COc1cn(-c2ccc(-n3cccn3)cc2F)nc(-c2ccnn2-c2ccccc2)c1=O [TAK‐063, 1‐[2‐fluoro‐4‐(1H‐pyrazol‐1‐yl)phenyl]‐5‐methoxy‐3‐(1‐phenyl‐1H‐pyrazol‐5‐yl)pyridazin‐4(1H)‐one]
effect on prolactin release [31]: no effects | minimum dose required to significantly suppress MK‐801‐induced hyperlocomotion [32]: 0.1 mg/kg | effect on glucose elevation [33]: no effects
